From ChEMBL document CHEMBL1154819, “Synthesis and antiviral activity of boranophosphonate isosteres of AZT and d4T monophosphates” (Eur J Med Chem, 2010)
The source made the active and inactive calls. The rule behind the calls is not given here.

How the values were obtained:
[1] = test system: Vaccinia virus; assay: Antiviral activity against Vaccinia virus infected in human HEL cells assessed as inhibition of virus-induced cytopathic effect up to 200 uM after 3 days; type: functional, organism-based; settings: Orthopoxvirus vaccinia
[2] = test system: Punta Toro virus; assay: Antiviral activity against Punta Toro virus infected in african green monkey Vero cells assessed as inhibition of virus-induced cytopathic effect up to 200 uM after 3 days; type: functional, organism-based
In short: (§1)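 Confluent cell monolayers in MEM with 10% FCS, 2 mM L-glutamine and 0.075% bicarbonate were inoculated with 100 times the 50% cell culture infective dose. Compounds were added after 1–2 h of virus adsorption. Cytopathic effect was scored microscopically at about 3 days as a percentage of untreated controls, and EC50 was read from graphical plots.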

[3] = test system: HEL; assay: Cytotoxicity against human HEL cells up to 200 uM after 3 days by MTS assay; type: cell-based; settings: 72 h
[4] = test system: Mammalian orthoreovirus 1; assay: Antiviral activity against Reovirus 1 infected in african green monkey Vero cells assessed as inhibition of virus-induced cytopathic effect up to 200 uM after 3 days; type: functional, organism-based; in short: as §1
[5] = Chemical stability in PBS of pH 11.5 by HPLC; type: physicochemical; settings: buffer
In short: (§2)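 Compound at an initial 0.1 mM was incubated at 37 °C in buffer at pH 1.2, 7.3 or 11.5. Timed aliquots were frozen at −80 °C and analysed directly by on-line precolumn-cleaning C18 HPLC (0.05 M TEAB to TEAB/CH3CN gradient). Half-lives of decomposition were calculated.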

[6] = test system: CCRF-CEM; assay: Stability in human CEM cells by HPLC; type: ADME, cell-based
In short: (§3)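 CEM-SS cells were washed in PBS, resuspended at 30×10^6 cells/mL in 10 mM Tris–HCl, 140 mM KCl (pH 7.4), sonicated and clarified at 10,000 g. Compound (0.1 mM initial) was incubated in the extract at 37 °C. Aliquots were frozen at −80 °C and analysed by on-line cleaning C18 HPLC to derive half-life.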

[7] = test system: Human alphaherpesvirus 2; assay: Antiviral activity against HSV2 infected in human HEL cells assessed as inhibition of virus-induced cytopathic effect up to 200 uM after 3 days; type: functional, organism-based; in short: as §1
[8] = test system: Respiratory syncytial virus; assay: Antiviral activity against RSV infected in human HeLa cells assessed as inhibition of virus-induced cytopathic effect up to 200 uM after 3 days; type: functional, organism-based; in short: as §1
[9] = test system: HeLa; assay: Cytotoxicity against human HeLa cells up to 200 uM after 3 days by MTS assay; type: cell-based; settings: 72 h
[10] = test system: Hepatitis C virus; assay: Antiviral activity against HCV 1b infected in Huh-5-2 cells assessed as inhibition of subgenomic replication; type: functional, organism-based; settings: Hepacivirus hominis, genotype 1b
In short: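 Huh-5-2 cells carry an HCV genotype 1b subgenomic replicon (I389luc-ubi-neo/NS3-3'/5.1) with a firefly luciferase fusion. They were seeded at 7000 cells/well without G418 and allowed to adhere for 24 h. Five 5-fold dilutions starting at 100 µM were then added for 72 h at 37 °C. Luciferase signal was expressed as % of untreated cultures to give EC50. Interferon alfa 2a (500 IU) served as positive control.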

[11] = test system: Vesicular stomatitis virus; assay: Antiviral activity against VSV infected in human HEL cells assessed as inhibition of virus-induced cytopathic effect up to 200 uM after 3 days; type: functional, organism-based
[12] = Cytotoxicity against human MAGI-CCR5 cells at 400 uM; type: cell-based; settings: magi-ccr5, 400 µM
In short: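 MAGI-CCR5 cells were exposed to 0–400 µM compound. CC50 is the concentration inhibiting cell proliferation by 50%.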

[13] = test system: Human respirovirus 3; assay: Antiviral activity against Parainfluenza virus 3 infected in african green monkey Vero cells assessed as inhibition of virus-induced cytopathic effect up to 200 uM after 3 days; type: functional, organism-based; in short: as §1
[14] = test system: Human immunodeficiency virus 1; assay: Antiviral activity against HIV1 NL4-3 infected in MAGI-CCR5 cells at 400 uM after 2 days; type: functional, organism-based
In short: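 HIV-1 NL4.3 stock came from 293T cells transfected with the molecular clone and was titred by p24. MAGI-CCR5 cells (10^4 cells, integrated HIV promoter–LacZ reporter, in DMEM with 10% FBS) were pretreated for 4 h with 0–400 µM compound. They were then spinoculated with 100 ng CAp24 and grown with compound. After 2 days, cells were stained for β-galactosidase and blue cells counted; EC50 is a 50% drop in blue cells.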

[15] = test system: Vero; assay: Cytotoxicity against african green monkey Vero cells up to 200 uM after 3 days by MTS assay; type: cell-based; settings: chlorocebus sabaeus, 72 h
[16] = test system: Human alphaherpesvirus 1; assay: Antiviral activity against HSV1 infected in human HEL cells assessed as inhibition of virus-induced cytopathic effect up to 200 uM after 3 days; type: functional, organism-based; in short: as §1
[17] = test system: Human immunodeficiency virus 1; assay: Antiviral activity against HIV1 3B infected in human CEM cells at 400 uM after 4 to 5 days; type: functional, organism-based; settings: CCRF-CEM
In short: (§4)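 CEM cells (4.5×10^5/ml) were infected at 100 CCID50 per ml, mixed 1:1 with compound dilutions and incubated at 37 °C. Giant-cell formation was scored microscopically after 4–5 days. EC50 is the concentration preventing syncytium formation by 50%.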

[18] = test system: Coxsackievirus B4; assay: Antiviral activity against Coxsackievirus B4 virus infected in human HeLa cells assessed as inhibition of virus-induced cytopathic effect up to 200 uM after 3 days; type: functional, organism-based; in short: as §1
[19] = Chemical stability in PBS of pH 1.2 by HPLC; type: physicochemical; settings: buffer; in short: as §2
[20] = Chemical stability in PBS of pH 7.3 by HPLC; type: physicochemical; settings: buffer; in short: as §2
[21] = test system: CCRF-CEM; assay: Cytotoxicity against human CEM cells at 400 uM after 3 days by MTS assay; type: cell-based; settings: 72 h
[22] = test system: Human immunodeficiency virus 2; assay: Antiviral activity against HIV2 ROD infected in human CEM cells at 400 uM after 4 to 5 days; type: functional, organism-based; settings: ISOLATE ROD, CCRF-CEM; in short: as §4
[23] = Chemical stability in culture media by HPLC; type: physicochemical
In short: (§5)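 Compound at an initial 0.1 mM was incubated at 37 °C in RPMI 1640 containing 10% heat-inactivated fetal calf serum. Aliquots were frozen at −80 °C and analysed by on-line precolumn-cleaning reversed-phase C18 HPLC with a TEAB/acetonitrile gradient. Decomposition half-lives were calculated.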

[24] = test system: Sindbis virus; assay: Antiviral activity against […] virus infected in african green monkey Vero cells assessed as inhibition of virus-induced cytopathic effect up to 200 uM after 3 days; type: functional, organism-based; in short: as §1
[25] = Cytotoxicity against human HuH5.2 cells up to 200 uM after 3 days by MTS assay; type: cell-based; settings: huh-5-2, 72 h
In short: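 Parallel Huh-5-2 cultures were seeded at 7000 cells/well and treated like the replicon assay without luciferase reagents. Proliferation was measured 3 days after compound addition by MTS bioreduction to formazan, read in a plate reader.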

[26] = Chemical stability assessed as half life of degradation in culture media by HPLC; type: physicochemical; in short: as §5
[27] = Chemical stability assessed as half life of degradation in PBS of pH 1.2 by HPLC; type: physicochemical
In short: (§6)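 Compound at 0.1 mM initial concentration in buffer, incubated at 37 °C. Aliquots were taken at set times, frozen at −80 °C, then analysed by on-line cleaning-precolumn reversed-phase HPLC (C18, TEAB/acetonitrile gradient). Decomposition half-life was calculated, with products identified by co-injection with authentic samples.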

[28] = Chemical stability assessed as half life of degradation in PBS of pH 11.5 by HPLC; type: physicochemical; in short: as §6
[29] = Stability in human CEM cells assessed as half life of degradation by HPLC; type: ADME, cell-based; settings: CEM (CCRF-CEM) cells; in short: as §3
[30] = Chemical stability assessed as half life of degradation in PBS of pH 7.3 by HPLC; type: physicochemical; in short: as §6

| SMILES | Activity [1] | Activity [2] | Activity [3] | Activity [4] | Activity [7] | Activity [8] | Activity [9] | Activity [10] | Activity [11] | Activity [12] | Activity [13] | Activity [14] | Activity [15] | Activity [16] | Activity [17] | Activity [18] | Activity [21] | Activity [22] | Activity [24] | Activity [25] | also measured |
| --- | --- | --- | --- | --- | --- | --- | --- | --- | --- | --- | --- | --- | --- | --- | --- | --- | --- | --- | --- | --- | --- |
| Cc1cn([C@H]2C[C@H](N=[N+]=[N-])[C@@H](CC[PH](=O)O)O2)c(=O)[nH]c1=O | inactive | inactive | Non-toxic | inactive | inactive | inactive | Non-toxic | inactive | inactive | Non-toxic | inactive | inactive | Non-toxic | inactive | inactive | inactive | Non-toxic | inactive | inactive | Non-toxic | Stability [5]: Stable; Stability [6]: Stable; Stability [19]: Stable; Stability [20]: Stable; Stability [23]: Stable |
| Cc1cn([C@H]2C=C[C@@H](CC[PH](=O)O)O2)c(=O)[nH]c1=O | inactive | inactive | Non-toxic | inactive | inactive | inactive | Non-toxic | inactive | inactive | Non-toxic | inactive | inactive | Non-toxic | inactive | inactive | inactive | Non-toxic | inactive | inactive | Non-toxic | half-life [26]: 11 h; half-life [27]: 28 h; half-life [28]: > 48 h; half-life [29]: 2 h; half-life [30]: > 48 h |
| BP(=O)(O)CC[C@H]1O[C@@H](n2cc(C)c(=O)[nH]c2=O)C[C@@H]1N=[N+]=[N-] | inactive | inactive | Non-toxic | inactive | inactive | inactive | Non-toxic | inactive | inactive | Non-toxic | inactive | inactive | Non-toxic | inactive | inactive | inactive | Non-toxic | inactive | inactive | Non-toxic | half-life [26]: 3.1 h; Stability [5]: Stable; Stability [19]: Stable; Stability [20]: Stable; half-life [29]: > 48 h |
| BP(=O)(O)CC[C@@H]1C=C[C@H](n2cc(C)c(=O)[nH]c2=O)O1 | inactive | inactive | Non-toxic | inactive | inactive | inactive | Non-toxic | inactive | inactive | Non-toxic | inactive | inactive | Non-toxic | inactive | inactive | inactive | Non-toxic | inactive | inactive | Non-toxic | half-life [26]: 1.6 h; half-life [27]: 16 h; half-life [28]: > 48 h; half-life [29]: 3 h; half-life [30]: 22 h |
